As a reminder, the IC50 is the point on the concentration scale where inhibition reaches its midpoint.

Assay [1] in a line: Inhibition of class 1 HDAC in human HeLa nuclear extracts using Boc-Lys(Ac)-AMC as substrate preincubated for 5 mins followed by substrate addition measured after 30 mins by fluorescence assay.
The next assay concerns PC-3. As to the kind of experiment: Cytotoxicity against human PC3 cells assessed as growth inhibition after 48 hrs by SRB assay. The assay is classed as functional, cell-based. To be noted: PC-3, 48 h.
A further assay has as its system A549. As to the kind of experiment: Cytotoxicity against human A549 cells assessed as growth inhibition after 48 hrs by SRB assay. The assay is classed as functional, cell-based. To be noted: A549, 48 h.
For another assay, the target named is Histone deacetylase 1 (Homo sapiens, UniProt Q13547). As to the kind of experiment: Inhibition of C-terminal FLAG/His-tagged full length recombinant human HDAC1 expressed in baculovirus infected Sf9 insect cells using KI 177 as substrate preincubated for 5 mins followed by substrate addition measured after 30 mins by fluorescence assay.
Assay [2] addresses T1, Histone deacetylase 2 (Homo sapiens, UniProt Q92769). As to the kind of experiment: biochemical. In kind it is cell-based, Sf9.
Assay [3] has as its target Histone deacetylase 3/Nuclear receptor corepressor 2 (HDAC3/NCoR2) (Homo sapiens, UniProt O15379). As to the kind of experiment: Inhibition of C-terminal His-tagged/N-terminal GST-tagged full length recombinant human HDAC3/NcoR2 expressed in baculovirus infected Sf9 insect cells using KI 177 as substrate preincubated for 5 mins followed by substrate addition measured after 30 mins by fluorescence assay.

In a further assay the target is T2, Histone deacetylase 8 (Homo sapiens, UniProt Q9BY41).
T2 sequence (Q9BY41 whole entry): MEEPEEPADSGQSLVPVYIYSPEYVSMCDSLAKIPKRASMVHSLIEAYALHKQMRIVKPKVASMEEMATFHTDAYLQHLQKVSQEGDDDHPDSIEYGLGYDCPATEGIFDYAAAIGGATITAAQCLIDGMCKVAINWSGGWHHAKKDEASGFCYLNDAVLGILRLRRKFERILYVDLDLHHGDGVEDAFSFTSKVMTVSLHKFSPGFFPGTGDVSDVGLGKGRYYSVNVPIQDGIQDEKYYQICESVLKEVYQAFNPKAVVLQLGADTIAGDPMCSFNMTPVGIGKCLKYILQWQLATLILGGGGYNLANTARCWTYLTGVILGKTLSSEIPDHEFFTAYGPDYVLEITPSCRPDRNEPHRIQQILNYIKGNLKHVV
As to the kind of experiment: Inhibition of C-terminal His-tagged recombinant human HDAC8 (1 to 377 residues) expressed in baculovirus infected Sf9 insect cells using Boc-Lys(TFA)-AMC as substrate preincubated for 5 mins followed by substrate addition measured after 30 mins by fluorescence assay.

The target of the next assay is Histone deacetylase 4 (Homo sapiens, UniProt P56524). As to the kind of experiment: Inhibition of N-terminal GST/C-terminal His-tagged recombinant human HDAC4 (648 to 1057 residues) expressed in baculovirus infected Sf9 insect cells using Boc-Lys(TFA)-AMC as substrate preincubated for 5 mins followed by substrate addition measured after 30 mins by fluorescence assay.

Another assay deals with Histone deacetylase 5 (Homo sapiens, UniProt Q9UQL6). As to the kind of experiment: Inhibition of full length recombinant human HDAC5 preincubated for 5 mins followed by substrate addition measured after 30 mins by fluorescence assay.
The target of another assay is T3, Histone deacetylase 7 (Homo sapiens, UniProt Q8WUI4).
T3 sequence (Q8WUI4 whole entry): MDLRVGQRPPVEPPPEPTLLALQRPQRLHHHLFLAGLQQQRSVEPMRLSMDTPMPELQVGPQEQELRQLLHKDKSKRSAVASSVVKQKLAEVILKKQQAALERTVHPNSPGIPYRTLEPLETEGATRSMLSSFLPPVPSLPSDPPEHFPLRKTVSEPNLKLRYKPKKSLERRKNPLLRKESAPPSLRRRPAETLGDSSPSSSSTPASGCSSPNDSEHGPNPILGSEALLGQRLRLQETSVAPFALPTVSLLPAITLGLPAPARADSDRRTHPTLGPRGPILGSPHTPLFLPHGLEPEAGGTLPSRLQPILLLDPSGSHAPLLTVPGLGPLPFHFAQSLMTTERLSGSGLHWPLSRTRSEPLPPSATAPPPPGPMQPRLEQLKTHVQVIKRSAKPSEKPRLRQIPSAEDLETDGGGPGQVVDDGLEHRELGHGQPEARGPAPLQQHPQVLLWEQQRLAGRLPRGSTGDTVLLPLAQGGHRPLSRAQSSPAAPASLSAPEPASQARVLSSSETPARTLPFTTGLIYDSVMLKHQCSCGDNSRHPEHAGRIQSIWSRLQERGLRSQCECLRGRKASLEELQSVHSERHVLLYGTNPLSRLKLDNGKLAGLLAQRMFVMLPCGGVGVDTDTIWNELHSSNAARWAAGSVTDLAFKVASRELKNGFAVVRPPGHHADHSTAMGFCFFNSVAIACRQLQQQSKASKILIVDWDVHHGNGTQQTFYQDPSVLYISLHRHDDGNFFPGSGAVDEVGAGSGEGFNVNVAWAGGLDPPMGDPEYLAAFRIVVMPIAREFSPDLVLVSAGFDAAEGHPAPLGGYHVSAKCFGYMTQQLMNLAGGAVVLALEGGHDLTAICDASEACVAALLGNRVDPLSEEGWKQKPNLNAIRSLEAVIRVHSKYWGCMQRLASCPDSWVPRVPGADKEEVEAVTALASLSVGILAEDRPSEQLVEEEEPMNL
As to the kind of experiment: Inhibition of N-terminal GST-tagged human HDAC7 expressed in baculovirus infected Sf9 insect cells preincubated for 5 mins followed by substrate addition measured after 30 mins by fluorescence assay.

In a further assay the target is Histone deacetylase 9 (Homo sapiens, UniProt Q9UKV0). As to the kind of experiment: Inhibition of C-terminal His-tagged recombinant human HDAC9 expressed in baculovirus infected Sf9 insect cells preincubated for 5 mins followed by substrate addition measured after 30 mins by fluorescence assay.
Assay [4] concerns the target T4, Protein deacetylase HDAC6 (Homo sapiens, UniProt Q9UBN7).
T4 sequence (Q9UBN7 whole entry): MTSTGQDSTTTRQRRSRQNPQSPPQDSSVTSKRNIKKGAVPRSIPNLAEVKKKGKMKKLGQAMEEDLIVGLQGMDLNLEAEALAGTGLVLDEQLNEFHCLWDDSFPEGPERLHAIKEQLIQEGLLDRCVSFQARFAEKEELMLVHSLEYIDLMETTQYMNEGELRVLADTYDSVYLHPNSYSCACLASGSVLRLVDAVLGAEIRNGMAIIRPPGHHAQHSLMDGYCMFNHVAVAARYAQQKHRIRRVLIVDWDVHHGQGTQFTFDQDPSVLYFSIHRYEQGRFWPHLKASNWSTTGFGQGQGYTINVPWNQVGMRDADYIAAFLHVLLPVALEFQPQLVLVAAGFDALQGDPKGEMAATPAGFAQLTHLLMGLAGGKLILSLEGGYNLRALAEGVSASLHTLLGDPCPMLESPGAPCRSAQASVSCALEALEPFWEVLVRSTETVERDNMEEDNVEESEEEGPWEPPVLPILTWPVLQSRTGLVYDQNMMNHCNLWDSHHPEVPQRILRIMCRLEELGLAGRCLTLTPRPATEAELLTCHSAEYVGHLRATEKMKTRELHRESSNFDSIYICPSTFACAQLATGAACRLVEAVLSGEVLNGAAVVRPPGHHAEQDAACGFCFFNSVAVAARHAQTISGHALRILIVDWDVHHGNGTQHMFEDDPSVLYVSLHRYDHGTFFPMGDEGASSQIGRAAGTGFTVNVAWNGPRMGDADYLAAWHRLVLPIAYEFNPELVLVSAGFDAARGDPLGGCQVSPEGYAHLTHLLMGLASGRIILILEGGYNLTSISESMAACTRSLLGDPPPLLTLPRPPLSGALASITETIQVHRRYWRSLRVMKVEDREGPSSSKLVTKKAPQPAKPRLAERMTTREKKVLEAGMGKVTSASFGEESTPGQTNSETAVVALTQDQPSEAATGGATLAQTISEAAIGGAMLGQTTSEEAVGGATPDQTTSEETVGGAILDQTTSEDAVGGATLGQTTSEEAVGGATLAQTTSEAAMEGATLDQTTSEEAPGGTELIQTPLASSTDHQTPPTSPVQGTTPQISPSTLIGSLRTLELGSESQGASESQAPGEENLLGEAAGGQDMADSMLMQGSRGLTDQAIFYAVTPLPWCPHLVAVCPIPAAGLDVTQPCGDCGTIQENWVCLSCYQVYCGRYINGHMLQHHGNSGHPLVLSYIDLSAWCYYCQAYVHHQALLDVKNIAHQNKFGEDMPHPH
As to the kind of experiment: Inhibition of N-terminal GST-tagged human HDAC6 using Boc-Lys(Ac)-AMC as substrate preincubated for 5 mins followed by substrate addition measured after 30 mins by fluorescence assay.

Assay [5] deals with T1, Histone deacetylase 2. As to the kind of experiment: Potency index, ratio of SAHA IC50 to test compound IC50 for full length recombinant human HDAC2 expressed in baculovirus infected Sf9 insect cells. The method, boiled down:
(§1)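 Fluorogenic deacetylase assay in 15 mM Tris-HCl pH 8.1, 0.25 mM EDTA, 250 mM NaCl, 10% glycerol. Enzyme and compound preincubated 5 min at 30 °C. Substrates: Boc-Lys(Ac)-AMC for HeLa extract, Boc-Lys(TFA)-AMC for HDAC8, KI 177 for HDAC1/2. Reaction ran 30 min at 30 °C, then trypsin with SAHA developed it 20 min; read at ex 355/em 460 nm. 0.1% DMSO set as 100% and 2 µM SAHA as 0%; run in triplicate; IC50 ratios relative to SAHA.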

For another assay, the species on record is Homo sapiens. As to the kind of experiment: Potency index, ratio of SAHA IC50 to test compound IC50 for class 1 HDAC in human HeLa nuclear extracts. The method, boiled down:
as §1

T1 sequence (Q92769 whole entry): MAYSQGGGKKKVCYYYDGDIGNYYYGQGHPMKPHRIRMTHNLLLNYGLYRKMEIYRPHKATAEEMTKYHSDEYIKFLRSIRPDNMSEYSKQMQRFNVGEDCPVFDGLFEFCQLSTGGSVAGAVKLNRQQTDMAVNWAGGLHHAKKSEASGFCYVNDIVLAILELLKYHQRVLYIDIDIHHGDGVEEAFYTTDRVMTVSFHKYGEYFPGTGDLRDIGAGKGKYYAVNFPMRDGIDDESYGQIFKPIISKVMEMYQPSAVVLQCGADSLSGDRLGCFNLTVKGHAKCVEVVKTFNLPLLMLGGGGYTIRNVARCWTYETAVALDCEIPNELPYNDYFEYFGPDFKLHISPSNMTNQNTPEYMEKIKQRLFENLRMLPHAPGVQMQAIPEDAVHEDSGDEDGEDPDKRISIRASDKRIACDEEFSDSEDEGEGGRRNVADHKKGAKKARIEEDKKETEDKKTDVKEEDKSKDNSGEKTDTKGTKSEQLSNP
Sequence of Histone deacetylase 9 (Q9UKV0 whole entry): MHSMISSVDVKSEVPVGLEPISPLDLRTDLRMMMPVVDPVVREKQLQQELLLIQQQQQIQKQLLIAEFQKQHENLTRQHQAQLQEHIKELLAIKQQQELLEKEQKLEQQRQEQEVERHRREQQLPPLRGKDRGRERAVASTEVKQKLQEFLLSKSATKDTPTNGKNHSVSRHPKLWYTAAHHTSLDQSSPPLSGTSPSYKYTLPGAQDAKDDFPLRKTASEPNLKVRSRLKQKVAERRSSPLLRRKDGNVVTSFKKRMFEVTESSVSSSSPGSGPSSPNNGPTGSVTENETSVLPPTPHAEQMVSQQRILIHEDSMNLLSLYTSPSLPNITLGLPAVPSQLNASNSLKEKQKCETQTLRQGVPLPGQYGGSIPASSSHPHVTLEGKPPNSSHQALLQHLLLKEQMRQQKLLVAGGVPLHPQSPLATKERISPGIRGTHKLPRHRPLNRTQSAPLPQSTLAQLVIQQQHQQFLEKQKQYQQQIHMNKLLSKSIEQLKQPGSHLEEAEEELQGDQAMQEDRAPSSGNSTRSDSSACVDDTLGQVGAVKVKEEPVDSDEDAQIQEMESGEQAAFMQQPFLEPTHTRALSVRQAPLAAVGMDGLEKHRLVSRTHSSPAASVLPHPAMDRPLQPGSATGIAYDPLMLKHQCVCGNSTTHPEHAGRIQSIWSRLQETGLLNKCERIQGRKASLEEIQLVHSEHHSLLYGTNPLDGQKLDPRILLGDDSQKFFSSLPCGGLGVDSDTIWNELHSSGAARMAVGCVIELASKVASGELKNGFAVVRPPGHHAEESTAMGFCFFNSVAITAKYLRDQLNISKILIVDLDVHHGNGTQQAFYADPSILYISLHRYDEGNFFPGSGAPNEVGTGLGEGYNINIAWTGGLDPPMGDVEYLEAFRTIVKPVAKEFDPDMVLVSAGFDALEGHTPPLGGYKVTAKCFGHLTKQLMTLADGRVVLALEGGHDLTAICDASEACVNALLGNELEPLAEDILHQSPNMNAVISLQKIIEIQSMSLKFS
Sequence of Histone deacetylase 5 (Q9UQL6 whole entry): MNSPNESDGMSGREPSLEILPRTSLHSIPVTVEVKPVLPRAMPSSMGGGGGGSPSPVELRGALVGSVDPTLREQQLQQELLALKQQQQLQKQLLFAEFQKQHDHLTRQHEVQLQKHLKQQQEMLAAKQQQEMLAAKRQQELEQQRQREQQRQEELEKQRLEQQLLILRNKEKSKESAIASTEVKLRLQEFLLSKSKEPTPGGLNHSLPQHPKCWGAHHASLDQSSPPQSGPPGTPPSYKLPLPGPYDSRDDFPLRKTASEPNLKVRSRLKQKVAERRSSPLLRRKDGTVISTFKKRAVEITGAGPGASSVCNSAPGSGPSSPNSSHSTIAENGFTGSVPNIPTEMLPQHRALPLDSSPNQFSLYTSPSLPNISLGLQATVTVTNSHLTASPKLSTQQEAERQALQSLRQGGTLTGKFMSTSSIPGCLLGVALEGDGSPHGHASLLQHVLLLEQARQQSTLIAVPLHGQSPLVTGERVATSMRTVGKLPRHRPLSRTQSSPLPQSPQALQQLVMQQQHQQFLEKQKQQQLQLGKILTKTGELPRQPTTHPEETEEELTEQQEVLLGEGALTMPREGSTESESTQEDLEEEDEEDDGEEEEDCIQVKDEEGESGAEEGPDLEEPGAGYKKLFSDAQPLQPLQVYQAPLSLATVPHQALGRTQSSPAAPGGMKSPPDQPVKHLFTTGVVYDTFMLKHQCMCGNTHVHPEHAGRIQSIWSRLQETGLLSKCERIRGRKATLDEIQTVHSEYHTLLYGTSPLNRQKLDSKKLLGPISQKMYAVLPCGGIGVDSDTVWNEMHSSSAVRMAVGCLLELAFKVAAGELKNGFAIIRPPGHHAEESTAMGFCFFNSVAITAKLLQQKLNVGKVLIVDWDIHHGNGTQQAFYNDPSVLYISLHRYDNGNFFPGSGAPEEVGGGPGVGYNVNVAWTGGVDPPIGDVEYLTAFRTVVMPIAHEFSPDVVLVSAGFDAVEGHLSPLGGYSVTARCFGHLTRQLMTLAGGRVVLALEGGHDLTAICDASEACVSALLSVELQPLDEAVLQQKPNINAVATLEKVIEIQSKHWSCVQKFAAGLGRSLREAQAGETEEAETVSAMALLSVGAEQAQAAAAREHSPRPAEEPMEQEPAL
Sequence of Histone deacetylase 4 (P56524 whole entry, the tested form may be a part): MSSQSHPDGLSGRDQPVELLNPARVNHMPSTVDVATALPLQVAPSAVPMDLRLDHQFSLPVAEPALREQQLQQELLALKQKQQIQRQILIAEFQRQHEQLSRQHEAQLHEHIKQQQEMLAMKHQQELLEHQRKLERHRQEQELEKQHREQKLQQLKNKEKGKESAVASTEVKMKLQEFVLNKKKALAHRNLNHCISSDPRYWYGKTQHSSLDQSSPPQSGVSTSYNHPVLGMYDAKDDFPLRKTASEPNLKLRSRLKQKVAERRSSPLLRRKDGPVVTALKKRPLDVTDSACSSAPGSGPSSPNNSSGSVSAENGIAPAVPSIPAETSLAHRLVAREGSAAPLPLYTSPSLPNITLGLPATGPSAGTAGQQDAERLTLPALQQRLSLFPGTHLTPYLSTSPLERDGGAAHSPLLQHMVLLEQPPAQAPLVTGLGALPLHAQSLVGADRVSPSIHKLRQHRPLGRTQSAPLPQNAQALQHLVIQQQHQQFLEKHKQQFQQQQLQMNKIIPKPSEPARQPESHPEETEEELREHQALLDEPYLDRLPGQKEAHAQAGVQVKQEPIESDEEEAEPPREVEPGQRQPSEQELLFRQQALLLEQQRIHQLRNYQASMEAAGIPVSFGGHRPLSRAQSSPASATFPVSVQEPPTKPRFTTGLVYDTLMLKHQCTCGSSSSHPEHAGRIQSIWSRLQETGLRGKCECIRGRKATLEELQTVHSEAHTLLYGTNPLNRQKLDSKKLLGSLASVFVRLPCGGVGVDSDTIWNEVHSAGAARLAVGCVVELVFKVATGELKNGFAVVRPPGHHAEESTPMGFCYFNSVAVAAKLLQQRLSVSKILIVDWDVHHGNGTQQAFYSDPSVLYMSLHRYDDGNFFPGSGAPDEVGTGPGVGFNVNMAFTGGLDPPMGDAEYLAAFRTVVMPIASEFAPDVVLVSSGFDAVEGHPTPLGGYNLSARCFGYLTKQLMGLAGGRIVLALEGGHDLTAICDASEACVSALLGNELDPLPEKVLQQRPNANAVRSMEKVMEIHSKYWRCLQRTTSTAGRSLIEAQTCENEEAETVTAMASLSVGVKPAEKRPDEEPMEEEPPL
Sequence of Histone deacetylase 1 (Q13547 whole entry): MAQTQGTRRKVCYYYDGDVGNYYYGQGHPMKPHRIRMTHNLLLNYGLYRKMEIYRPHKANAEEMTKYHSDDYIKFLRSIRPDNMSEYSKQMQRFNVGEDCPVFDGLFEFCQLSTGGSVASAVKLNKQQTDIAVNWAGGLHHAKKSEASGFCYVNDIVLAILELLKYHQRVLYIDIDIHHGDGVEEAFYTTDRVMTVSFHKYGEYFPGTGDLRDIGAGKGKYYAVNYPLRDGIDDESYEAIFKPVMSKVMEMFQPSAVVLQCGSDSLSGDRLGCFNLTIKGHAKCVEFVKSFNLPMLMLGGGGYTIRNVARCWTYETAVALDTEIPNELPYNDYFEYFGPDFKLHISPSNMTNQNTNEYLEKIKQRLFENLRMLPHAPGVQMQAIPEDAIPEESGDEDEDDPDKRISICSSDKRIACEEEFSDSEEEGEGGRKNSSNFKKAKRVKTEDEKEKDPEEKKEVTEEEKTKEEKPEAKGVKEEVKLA

For the compound `COc1ccc2c(ccn2CCOc2cccc(NC(=O)CCCCCCCCC(=O)NO)c2)c1`, it took 298 nM to reach half-maximal inhibition in assay [1] (IC50).
Take `COc1cc2ccn(CCCCOc3ccccc3NC(=O)CCCCCCC(=O)NO)c2c(OC)c1OC`: the IC50 in assay [1] was found to be 111 nM; in the assay with PC-3 it was 2400 nM; with A549 it was 4800 nM.
For `COc1cc2ccn(CCCCOc3ccc(NC(=O)CCCCCCC(=O)NO)cc3)c2c(OC)c1OC`, the values for the IC50 (in assay [1]; in the assay on PC-3; in the assay on A549) were 46.4 nM, 7700 nM and 9700 nM, respectively.
In the case of `COc1cc2ccn(CCOc3ccccc3NC(=O)CCCCCCC(=O)NO)c2c(OC)c1OC`, the IC50 in [1] was determined as 110 nM; in the assay on PC-3 it was 5600 nM; in the assay with A549, 5900 nM.
For the compound `COc1ccc2ccn(CCOc3cccc(NC(=O)CCCCCCC(=O)NO)c3)c2c1`, the IC50 in assay [1] came out at 14.9 nM; in the assay with PC-3, 1800 nM; in the assay with A549, 4200 nM.
In assay [1], `O=C(CCCCCCC(=O)Nc1cccc(OCCn2ccc3cc(Br)ccc32)c1)NO` showed a half-maximal inhibitory concentration (IC50) of 41.3 nM.
For `COc1ccc2c(ccn2CCOc2cccc(NC(=O)CCCCCCCC(=O)NO)c2)c1`, the midpoint of inhibition in assay [1], the IC50, lay at 40 nM.
As for `COc1cc2ccn(CCOc3cccc(NC(=O)CCCCCCC(=O)NO)c3)c2c(OC)c1OC`, the IC50 in assay [1] amounted to 11.5 nM; in the assay with PC-3, 1300 nM; with A549, 2400 nM; at Histone deacetylase 1, 11.1 nM; against Histone deacetylase 2 [2] it was 111 nM; in assay [3] it was 72.5 nM. In addition, the IC50 was 421 nM on Histone deacetylase 8; greater than 10000 nM on Histone deacetylase 4; greater than 10000 nM at Histone deacetylase 5; greater than 10000 nM against Histone deacetylase 7; greater than 10000 nM on Histone deacetylase 9; 9.6 nM in [4]. For the same compound, the Ratio IC50 on Histone deacetylase 2 [5] was 2; in the assay filed under Homo sapiens, 2 to 5.
The compound `O=C(CCCCCCC(=O)Nc1cccc(OCCn2ccc3ccccc32)c1)NO` gave an IC50 in assay [1] of 23.1 nM.
As for `COc1cc2ccn(CCCOc3cccc(NC(=O)CCCCCCC(=O)NO)c3)c2c(OC)c1OC`, the IC50 came to 22.5 nM in assay [1], 2700 nM in the assay with PC-3 and 2700 nM with A549. Further, in the assay listed under Homo sapiens, the Ratio IC50 was 2 to 5.
In the case of `COc1cc2ccn(CCCOc3ccc(NC(=O)CCCCCCC(=O)NO)cc3)c2c(OC)c1OC`, the IC50 in assay [1] was 139 nM; with PC-3 it was 6900 nM; in the assay with A549 it was 5900 nM.
With `COc1cc2ccn(CCCCOc3cccc(NC(=O)CCCCCCC(=O)NO)c3)c2c(OC)c1OC`, the IC50 in assay [1] came to 17.8 nM; with PC-3, 2100 nM; in the assay with A549 it was 2400 nM; on Histone deacetylase 1, 29.3 nM; against Histone deacetylase 2 [2], 1000 nM; in assay [3] it was 108 nM. Moreover, the 50% inhibitory concentration (IC50) on Histone deacetylase 8 is 752 nM; at Histone deacetylase 4, greater than 10000 nM; on Histone deacetylase 5, greater than 10000 nM; at Histone deacetylase 7, greater than 10000 nM; on Histone deacetylase 9, greater than 10000 nM; in assay [4], 8.5 nM. Also, the Ratio IC50 in the assay listed under Homo sapiens fell in the range of 2 to 5.
`COc1ccc2c(ccn2CCOc2cccc(NC(=O)CCCCC(=O)NO)c2)c1` showed an IC50 in [1] of 186 nM.
As for `COc1cccc2ccn(CCOc3cccc(NC(=O)CCCCCCC(=O)NO)c3)c12`, the IC50 in [1] was 13.5 nM; in the assay with PC-3, 1400 nM; in the assay with A549 it was 1900 nM.
For `COc1cc2ccn(CCOc3ccc(NC(=O)CCCCCCC(=O)NO)cc3)c2c(OC)c1OC`, the 50% inhibitory concentration (IC50) in [1] was determined as 57.2 nM; with PC-3, 4400 nM; in the assay on A549 it was 4900 nM.
Take `COc1cc2ccn(CCCOc3ccccc3NC(=O)CCCCCCC(=O)NO)c2c(OC)c1OC`: the IC50 was 111 nM in assay [1], 3900 nM with PC-3 and 5000 nM with A549.

These data come from ChEMBL document CHEMBL4138235, “Discovery of aliphatic-chain hydroxamates containing indole derivatives with potent class I histone deacetylase inhibitory activities” (Eur J Med Chem, 2018).
